Measured values published in ChEMBL document CHEMBL4706641, “Novel Carboline Fungal Histone Deacetylase (HDAC) Inhibitors for Combinational Treatment of Azole-Resistant Candidiasis” (J Med Chem, 2021).
≈ marks a conversion by molar mass, not a printed value. Calls of active or inactive are those of the source. No cut-off for these calls is given here.

Key:
Candida albicans [1] = test: Synergistic antifungal activity against Candida albicans 9884 assessed as potentiation of fluconazole antifungal activity by measuring FICI incubated for 48 hrs in presence of fluconazole by checkerboard microdilution assay; type: functional
How it was run: (§1)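 Checkerboard broth microdilution per CLSI M27-A3 (modified), clinical Candida isolates. 48 h at 35 °C; OD630 read with background subtracted. MIC80 = 80% growth inhibition; FICI ≤0.5 synergy, >4 antagonism.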

Candida albicans [2] = test: Synergistic antifungal activity against Candida albicans 9172 assessed as fluconazole MIC incubated for 48 hrs in presence of fluconazole by microdilution assay (reference value: fluconazole alone MIC = >[…] ug/ml); type: functional
Candida albicans [3] = test: Synergistic antifungal activity against Candida albicans 0304103 at 8 ug/ml incubated for 48 hrs in presence of 32 ug/ml fluconazole by microdilution assay; type: functional, organism-based; conditions: dose 8.0 µg/ml
Candida albicans [4] = test: Antifungal activity against Candida albicans 4108 incubated for 48 hrs by microdilution assay; type: functional
How it was run: as §1, with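 “isolates. Exponential cells in RPMI 1640 (MOPS-buffered) at 10³ cells/mL; fluconazole 0.25–64 μg/mL crossed with test compound 2–64 μg/mL (final).” for “isolates.”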

Nakaseomyces glabratus = test: Synergistic antifungal activity against Candida glabrata assessed as potentiation of VRC antifungal activity by measuring VRC incubated for 48 hrs in presence of fluconazole by checkerboard microdilution assay; type: functional, organism-based
Candida albicans [5] = test: Synergistic antifungal activity against Candida albicans 4108 assessed as potentiation of fluconazole antifungal activity by measuring FICI incubated for 48 hrs in presence of fluconazole by checkerboard microdilution assay; type: functional
Candida albicans [6] = test: Antifungal activity against Candida albicans 9172 incubated for 48 hrs by microdilution assay; type: functional
How it was run: as §1, with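 “isolates. Exponential cells in RPMI 1640 (MOPS-buffered) at 10³ cells/mL; fluconazole 0.25–64 μg/mL crossed with test compound 2–64 μg/mL (final).” for “isolates.”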

[7] = Toxicity in human L02 cells; type: cell-based
Candida albicans [8] = test: Synergistic antifungal activity against azole-resistant Candida albicans assessed as potentiation of ITC antifungal activity by measuring ITC incubated for 48 hrs in presence of fluconazole by checkerboard microdilution assay; type: functional
Candida albicans [9] = test: Induction of morphological changes in Candida albicans assessed as reduction in morphological conversion from yeast to hypha forms at 32 ug/ml incubated for 3 hrs in presence of 32 ug/ml fluconazole by inverse fluorescence microscopy; type: functional, organism-based; conditions: dose 32.0 µg/ml
How it was run: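 Exponential C. albicans at 2 × 10⁶ cells/mL in Spider medium (hypha-inducing), drugs alone or combined, DMSO control; 3 h at 37 °C, then observed and photographed by inverted fluorescence microscopy. Three independent experiments.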

Candida albicans [10] = test: Synergistic antifungal activity against Candida albicans 0304103 incubated for 48 hrs in presence of fluconazole by microdilution assay; type: functional
How it was run: as §1, with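 “isolates. Exponential cells in RPMI 1640 (MOPS-buffered) at 10³ cells/mL; fluconazole 0.25–64 μg/mL crossed with test compound 2–64 μg/mL (final).” for “isolates.”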

Candida albicans [11] = test: Up-regulation of MDR1 mRNA expression in Candida albicans 0304103 at 32 ug/ml incubated for 24 hrs in presence of 32 ug/ml fluconazole by RT-PCR analysis; type: functional; conditions: dose 32.0 µg/ml
How it was run: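 Cells from a 1 × 10⁶ cells/mL starting suspension were split into DMSO control, FLC 32 μg/mL, test compound 32 μg/mL and combination (32 + 32 μg/mL) groups, then incubated 24 h at 35 °C in YEPD. Total RNA was extracted and reverse-transcribed. Real-time PCR ran 40 cycles (95 °C 5 s, 60 °C 34 s). Fold change was calculated by 2^−ΔΔCt against ACT1.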

Candida albicans [12] = test: Synergistic antifungal activity against Candida albicans 10061 incubated for 48 hrs in presence of fluconazole by microdilution assay; type: functional
How it was run: as §1, with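 “isolates. Exponential cells in RPMI 1640 (MOPS-buffered) at 10³ cells/mL; fluconazole 0.25–64 μg/mL crossed with test compound 2–64 μg/mL (final).” for “isolates.”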

Candida albicans [13] = test: Down regulation of ERG11 mRNA expression in Candida albicans 0304103 at 32 ug/ml incubated for 24 hrs in presence of 32 ug/ml fluconazole by RT-PCR analysis; type: functional; conditions: dose 32.0 µg/ml
How it was run: (§2)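 C. albicans 0304103 (initial 1 × 10⁶ cells/mL) treated with DMSO, fluconazole 32 μg/mL, compound 32 μg/mL, or both in YEPD medium, 35 °C for 24 h. Total RNA extracted, reverse transcribed, real-time PCR for 40 cycles; fold change by 2^−ΔΔCt with ACT1 as internal control.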

Candida albicans [14] = test: Antifungal activity against Candida albicans 0304103 infected in ICR mouse model of candidiasis assessed as reduction in morphological changes of budded-to-hyphal transition at 10 mg/kg, ip dosed 24 hrs post infection and co-treated with 1 mg/kg, ip fluconazole and measured after 5 days by H and E staining based microscopical analysis; type: functional, organism-based; conditions: time 5.0 day
How it was run: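 Two ICR mice per group, infected and treated as in the kidney burden model (IV 5 × 10⁵ C. albicans 0304103; IP compound 10 mg/kg, fluconazole 1 mg/kg, or combination, 5 days). Kidneys fixed in 4% paraformaldehyde, paraffin-embedded, 4 μm sections, H&E stained, examined at 40× and 200×.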

Candida tropicalis = test: Synergistic antifungal activity against Candida tropicalis assessed as potentiation of ITC antifungal activity by measuring ITC incubated for 48 hrs in presence of fluconazole by checkerboard microdilution assay; type: functional, organism-based
Cryptococcus neoformans = test: Synergistic antifungal activity against Cryptococcus neoformans assessed as potentiation of VRC antifungal activity by measuring VRC incubated for 48 hrs in presence of fluconazole by checkerboard microdilution assay; type: functional, organism-based
Candida albicans [15] = test: Down regulation of CDR1 mRNA expression in Candida albicans 0304103 at 32 ug/ml incubated for 24 hrs in presence of 32 ug/ml fluconazole by RT-PCR analysis; type: functional; conditions: dose 32.0 µg/ml; how it was run: as §2
[16] = Toxicity in HUVEC; type: cell-based; conditions: human, HUVEC cells
Candida albicans [17] = test: Down regulation of CDR2 mRNA expression in Candida albicans 0304103 at 32 ug/ml incubated for 24 hrs in presence of 32 ug/ml fluconazole by RT-PCR analysis; type: functional; conditions: dose 32.0 µg/ml; how it was run: as §2
Candida albicans [18] = test: Synergistic antifungal activity against Candida albicans 0304103 assessed as potentiation of fluconazole antifungal activity incubated for 48 hrs in presence of fluconazole by checkerboard microdilution assay; type: functional, organism-based
How it was run: as §1, with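 “isolates. Exponential cells in RPMI 1640 (MOPS-buffered) at 10³ cells/mL; fluconazole 0.25–64 μg/mL crossed with test compound 2–64 μg/mL (final).” for “isolates.”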

[19] = target: Histone deacetylase (Homo sapiens) (UniProt Q13547+O15379+Q9UBN7+Q92769+Q9UQL6+Q8WUI4+Q9BY41+Q96DB2+P56524+Q9UKV0+Q969S8); test: Inhibition of HDAC in HUVEC using Boc-Lys(Ac)-AMC substrate incubated for 18 hrs by fluorescence based assay; type: protein assay
How it was run: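 Human total HDAC in whole HUVEC cells: about 15000 cells/well, 24 h at 37 °C/5% CO₂ before compound; then Boc-Lys(Ac)-AMC 33 μM, 37 °C 6 h, trypsin/Nonidet P-40 stop 2 h, fluorescence Ex 360/Em 460 nm. Inhibition relative to control after blank subtraction; three independent experiments.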

Pichia kudriavzevii = test: Antifungal activity against Candida krusei 10153 incubated for 48 hrs by microdilution assay; type: functional
How it was run: as §1, with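 “isolates. Exponential cells in RPMI 1640 (MOPS-buffered) at 10³ cells/mL; fluconazole 0.25–64 μg/mL crossed with test compound 2–64 μg/mL (final).” for “isolates.”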

Candida albicans [20] = test: Inhibition of biofilm formation in Candida albicans 0304103 at 64 ug/ml incubated for 24 hrs in presence of fluconazole by XTT reduction assay; type: functional, organism-based; conditions: dose 64.0 µg/ml
How it was run: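 C. albicans 0304103 at 1.0 × 10⁶ CFU/mL in RPMI 1640 allowed to adhere 90 min at 37 °C, washed with PBS, then fresh medium with fluconazole 2–32 μg/mL and/or compound 0.12–64 μg/mL added; 24 h at 37 °C. Biofilm metabolic activity by XTT reduction, OD490. Three independent experiments.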

For `O=C(Cc1ccc(OCCCn2c3c(c4cccc(Cl)c42)CCNC3)cc1)NO`, the “fractional inhibitory concentration index (FICI)” value (Candida albicans [1]) was 0.039, the MIC80 (Candida albicans [2]) was 0.5 µg/mL and the Activity (Candida albicans [3]) was “inactive”. The MIC80 (Candida albicans [4]) was 64 µg/mL (≈ 155 µM), the Activity (Nakaseomyces glabratus) was “Active” and the “fractional inhibitory concentration index (FICI)” value (Candida albicans [5]) was 0.035. The MIC80 (Candida albicans [6]) was over 64 µg/mL, the IC50 [7] was 11.5 µM and the “fractional inhibitory concentration index (FICI)” value (Candida albicans [8]) was 0.035. For the same compound, the Activity (Candida albicans [9]) was “Active”, the MIC80 (Candida albicans [10]) was 2 µg/mL and the fold change (FC) (Candida albicans [11]) was 8. The MIC80 (Candida albicans [12]) was 2 µg/mL, the Activity (Candida albicans [13]) was “Active” and the Activity (Candida albicans [14]) was “Active”. For the same compound, the Activity (Candida tropicalis) was “Active”, the Activity (Cryptococcus neoformans) was “inactive” and the Activity (Candida albicans [15]) was “Active”. The IC50 [16] was 9.64 µM, the Activity (Candida albicans [17]) was “Active” and the Activity (Candida albicans [18]) was “Dose-dependent effect”. For the same compound, the inhibition [19] was “inactive”, the MIC80 (Pichia kudriavzevii) was 64 µg/mL (≈ 155 µM) and the inhibition (Candida albicans [20]) was “Active”.
